1 molecule from ChEMBL document CHEMBL4732082, “Development of novel benzimidazole-derived neddylation inhibitors for suppressing tumor growth invitro and invivo” (Eur J Med Chem, 2021) can be followed below.

Activity calls are given as the source filed them. The rule behind the calls is not given here.

In series [1] the test system is A549. In words: Induction of apoptosis in human A549 cells assessed as live cells at 20 uM after 48 hrs by Annexin V-FITC/PI double staining based flow cytometric analysis (reference value: 91.8%). It counts as functional.
Series [2] relates to A549. Put plainly: Antitumor activity against human A549 cells xenografted in nude mouse assessed as inhibition of tumor growth at 60 mg/kg, po qd for 5 days on and 2 days off dosing and measured after 24 days post-treatment. Format: functional, organism-based. Particulars: time 24.0 day. The essentials:
(§1)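 Female nude mice were inoculated subcutaneously with 2×10^6 A549 cells in 0.1 mL PBS. At tumor volume 70–100 mm³, mice were randomized into 5 groups of 6. Dosing was ip or oral gavage, once daily on a 5-days-on/2-days-off schedule, with 10% 2-hydroxypropyl-β-cyclodextrin/water as vehicle control. Body weight and tumor volume were measured every two days; tumors were weighed at sacrifice. Significance by two-tailed Student's t-test.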

Series [3] concerns the target T1, NEDD8-activating enzyme E1 regulatory subunit (Homo sapiens) (UniProt Q13564).
T1 sequence (whole entry): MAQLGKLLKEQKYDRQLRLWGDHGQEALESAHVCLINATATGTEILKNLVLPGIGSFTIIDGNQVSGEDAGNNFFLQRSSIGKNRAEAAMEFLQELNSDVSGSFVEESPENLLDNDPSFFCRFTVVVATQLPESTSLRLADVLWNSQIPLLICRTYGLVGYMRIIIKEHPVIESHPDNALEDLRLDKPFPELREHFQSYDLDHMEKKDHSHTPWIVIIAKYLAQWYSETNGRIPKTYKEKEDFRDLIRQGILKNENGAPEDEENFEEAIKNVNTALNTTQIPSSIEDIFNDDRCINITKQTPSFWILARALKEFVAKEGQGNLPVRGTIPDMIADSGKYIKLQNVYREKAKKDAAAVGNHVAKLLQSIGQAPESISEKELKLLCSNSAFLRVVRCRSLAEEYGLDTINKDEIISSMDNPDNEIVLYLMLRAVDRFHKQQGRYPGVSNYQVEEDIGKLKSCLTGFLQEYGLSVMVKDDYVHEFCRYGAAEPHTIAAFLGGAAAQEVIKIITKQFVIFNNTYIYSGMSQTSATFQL
In words: Inhibition of NAE-mediated UBE2M neddylation in human A549 cells at 12.5 to 25 uM measured after 6 to 12 hrs by Western blot analysis. It counts as cell-based. Particulars: dose 12.5-25 µM, time 6-12 hrs. The essentials: (§2)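 A549 cells were treated 6 or 12 h with graded concentrations (4.5–75 μM) against a 0.1% DMSO control. Cells were washed in cold PBS, lysed in RIPA on ice and cleared by centrifugation, and protein was normalized. Cullin-Nedd8 was resolved on non-reducing SDS-PAGE and Wee1/p27 under reducing conditions, then detected by Western blot.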
Background: A western blot detects proteins with antibodies after separation by electrophoresis.

Series [4] relates to A549. Put plainly: Induction of apoptosis in human A549 cells assessed as necrotic cells at 20 uM after 48 hrs by Annexin V-FITC/PI double staining based flow cytometric analysis (reference value: 1.57%). Format: functional. For orientation: Flow cytometry measures light scatter and fluorescence of single cells or particles in a stream.
Series [5] relates to A549. Put plainly: Induction of apoptosis in human A549 cells assessed as early apoptotic cells at 20 uM after 48 hrs by Annexin V-FITC/PI double staining based flow cytometric analysis (reference value: 2.04%). Format: functional.
Series [6] has as its target T1, NEDD8-activating enzyme E1 regulatory subunit (Homo sapiens). Put plainly: Inhibition of NAE-mediated neddylation in human A549 cells assessed as suppression of cullin5-Nedd8 adduct formation at 12.5 to 25 uM measured after 6 to 12 hrs by Western blot analysis. Format: cell-based. The following applies: dose 12.5-25 µM, time 6-12 hrs. The procedure, abridged:
as §2

For series [7], the system named is A549. Put plainly: Antiproliferative activity against human A549 cells incubated for 48 hrs by CCK-8 assay. It counts as functional, cell-based. The following applies: A549, 48 h. The procedure, abridged:
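Cells from ATCC, passaged six times, grown in DMEM with 10% FBS and penicillin/streptomycin at 37 °C under 5% CO2. Seeded at 2500 cells/well, cultured overnight, treated 48 h, viability read by CCK-8. Run in triplicate; values are the mean of three experiments.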
(Tetrazolium assays rely on reduction of a dye to a coloured formazan, in cell work by metabolically active cells.)

Series [8] concerns A549. In words: Induction of apoptosis in human A549 cells assessed as increase in ratio of early and late apoptotic cells at 10 to 40 uM after 48 hrs by Annexin V-FITC/PI double staining based flow cytometric analysis (reference value: 2.6%). It counts as functional. The following applies: dose 10-40 µM.
The subject of series [9] is A549. Put plainly: Antitumor activity against human A549 cells xenografted in nude mouse assessed as decrease in tumor volume at 30 mg/kg, ip qd for 5 days on and 2 days off dosing and measured after 24 days post-treatment. Format: functional, organism-based. The following applies: time 24.0 day. The essentials: as §1
Series [10] has as its system A549. Put plainly: Induction of apoptosis in human A549 cells assessed as necrotic cells at 10 uM after 48 hrs by Annexin V-FITC/PI double staining based flow cytometric analysis (reference value: 1.57%). Format: functional.
Series [11] concerns A549. In words: Induction of apoptosis in human A549 cells assessed as live cells at 10 uM after 48 hrs by Annexin V-FITC/PI double staining based flow cytometric analysis (reference value: 91.8%). Format: functional.
Series [12] can be described thus: Toxicity in nude mouse assessed as effect on body weight at 30 mg/kg, qd after 24 days. It counts as organism-based. Particulars: in vivo, 576 h, time 24 day. The procedure, abridged: as §1
In series [13] the test system is A549. Put plainly: Induction of apoptosis in human A549 cells assessed as late apoptotic cells at 10 uM after 48 hrs by Annexin V-FITC/PI double staining based flow cytometric analysis (reference value: 4.62%). It counts as functional.

With `CCOc1nc2cccc(C(=O)NCCc3ccc(Cl)cc3Cl)c2n1Cc1ccc(-c2ccccc2-c2nnn[nH]2)cc1`, the Activity in [1] is 72.6%; in series [4], 1.91%; in [5] it was 18.6%; in series [8], 35.81%; in [10], 1.57%; in [11], 91.8%. Also, the values for the Activity entry in series [12] and in [13] were “Non-Toxic” and 4.62%, respectively. Also, the outcome in series [2] and in series [9] was Active. In addition, the inhibition result in series [3] and in [6] was “Active” in each case. Besides, the IC50 (in general, the concentration at which inhibition is half-maximal) in series [7] stood at 20.4 µM.
